Test results reported in the array DNA melting data of Ke et al. (doi:10.1101/2024.01.08.574731).

What was measured:
[1] = melting temperature; fluorescence melt of hairpins on a sequencing array, two-state fit, raised by 9.35 °C to match UV melts; conditions: sodium 0.088 M
Method in brief: (§1)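 On a sequenced MiSeq flow cell, library hairpins with annealed Cy3 and quencher oligos were imaged for Cy3 fluorescence in 2.5 °C steps up to 60 °C, in 50 mM Na-HEPES pH 8.0, 25 mM NaCl. Normalisation used pre-quench Cy3 and control constructs. Bootstrapped two-state fits gave melting temperature and folding enthalpy, combined by inverse variance across four replicates and with fitted temperatures raised by 9.35 °C to match UV melts.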

[2] = folding enthalpy; higher = less favourable; fluorescence melt of hairpins on a sequencing array, two-state fit; conditions: sodium 0.088 M
Method in brief: as §1

Sequence	Tm [1] [°C]	folding enthalpy [2] [kcal/mol]
GCTCAGCGAAAGCAGAGC ((((.((....)).))))	67.3	-36.3
GTATAACCGAAAGGTTAC (((..(((....))))))	31.8	-11.4
GTTTTCACGAAAGTGAAC (((..(((....))))))	35.4	-10.3
GCTAATGGAAACATCAGC (((.(((....))).)))	32.5	-22.2
GCTATGCGAAAGCAGTGC ((..(((....)))..))	46.9	-19.1
GATCTCTTATGAGATC ((((((....))))))	54.1	-43.4
GCTGGCCGAAAGGCAGC (((.(((....))))))	65.8	-20.6
GCAAGGCGAAAGCAGTGC (((..((....))..)))	50.9	-16.8
GATGCCGAAAGGCCGATC ((((((....)))..)))	25.2	-10.3
GAGCACGAAAGTGCACTC ((((((....)))..)))	58	-11.9
GATCATACAGATGATC ((((((....))))))	44.4	-35.8
GCTTACGCGAAAGCGAGC (((..(((....))))))	43	-12.7
GCCGCTGGAAACAACGGC ((((.((....)).))))	54.3	-37.1
GGAGTGGGAAACCATTCC (((.(((....))).)))	46	-31
GGTAAGGGAAACCTCACC (((.(((....))).)))	34.7	-21.9
GTGCATCGAAAGATCCAC (((.(((....))).)))	38.1	-28.2
GATCCTGGTAAGGATC ((((((....))))))	65.8	-41.8
GACTCTGGAAACAGAATC ((.((((....)))).))	28.5	-22.3
GTTGACACGAAAGTGAAC (((..(((....))))))	34.1	-14.2
GCATCGGAAACGATGC ((((((....))))))	68.6	-35.8
GAGTCTGGAAACAGACTC (((((((....)))))))	65.3	-39.9
GATCTGCCCTCAGATC ((((((....))))))	49.8	-42.5
CGCACGGAAACGTTAGCG ((((((....)))..)))	44.8	-31.9

Sequence	Tm [1] [°C]	folding enthalpy [2] [kcal/mol]
GTAATTGGAAACAATCAC ((.((((....)))).))	27.4	-11.6
GCGGACCCCCGC ((((....))))	53.3	-34.6
GGACCCGAAAGGGCATCC ((((((....)))..)))	34.2	-11.7
GCCATGCGAAAGCACGGC (((.(((....))).)))	56.9	-49.1
GGATTTCGAAAGAATCC (((.(((....))))))	41.3	-28.8
GATCCGGTTGCGGATC ((((((....))))))	59.6	-40.3
GATCCTATACAGGATC ((((((....))))))	52.4	-38.1
GTGTCGTCGAAAGACCAC (((..(((....))))))	38.4	-19.2
GATCCGTGAACGGATC ((((((....))))))	60.5	-33.1
GGACGTGGAAACGTGTCC ((((..(....)..))))	44.3	-19.9
GATCTCCGATGAGATC ((((((....))))))	50.7	-31.3
GATCGGCAACCCGATC ((((((....))))))	54.4	-38.5
CGATCACGGAAACGTTCG (((..(((....))))))	35.5	-17.2
GCGTGCGAAAGCATTCGC ((((((....)))..)))	52.4	-16.8
GATCTATGGCTAGATC ((((((....))))))	37.6	-30.1
GATCATCCCAATGATC ((((((....))))))	48.2	-36.2
GTCCGAGGAAACTTGGAC ((((.((....)).))))	51	-29.9
GATCAAAGTTTGATC ((((((...))))))	42.7	-27.1
GCGTCGTGACGC ((((....))))	68.4	-22.7
GGTCAAGGAAACTTGACC (((((((....)))))))	63.5	-43
GAAGACGGAAACGTCCTC ((.((((....)))).))	35.9	-11.9
GATCAAAAGATTGATC ((((((....))))))	33.3	-20.6
GCTCTCGAAAGAGGAGC ((((((....))).)))	50.6	-29.2

Sequence	Tm [1] [°C]	folding enthalpy [2] [kcal/mol]
GCGCACGAAAGTGTCGC ((((((....))).)))	64.2	-27.6
GATCATGTAATGATC ((((((...))))))	57.4	-39.8
GATCACGAAAGTGTATC ((((((....))).)))	44	-20.6
GCGTGGCGAAAGCGAGGC ((.(.((....)).).))	51.1	-16.8
GCGGACGCCCGC ((((....))))	56.1	-20.1
GTACCGCGAAAGCGCTAC (((.(((....))).)))	35.9	-12.2
GGTTCCGGAAACGGAATC (.(((((....))))).)	51.4	-23.9
GCGCTGCGAAAGCAAAGC ((..(((....)))..))	60	-17.7
GACACCGAAAGGTCCGTC ((((((....)))..)))	31.4	-16.9
GATCGATTTCTCGATC ((((((....))))))	52.5	-36.4
GGCCGGGGAAACTCGGCC (((((.(....).)))))	68.4	-40
GCTTTGCGAAAGCGATGC ((.(.((....)).).))	46.5	-19.2
GGACGAGGAAACTCATCC (((.(((....))).)))	36.7	-27.4
GATCCACTCCTGGATC ((((((....))))))	50.3	-38.4
GTTACGAAAGTAAC (((((....)))))	54.7	-30
GTTTTTGAAAAAAAAC ((((((....))))))	43.3	-27.3
GATCGTGTCGACGATC ((((((....))))))	60.3	-33.9
GGTATCGAAAGATGTACC ((((((....)))..)))	32.5	-23.2
GTCATAGAAATATGAC ((((((....))))))	45.6	-30.2
GTACGACGAAAGTCCTAC (((.(((....))).)))	31.9	-13.2
GAAAATACGAAAGTATTC (((..(((....))))))	27.7	-13.7
GTTGGTGGAAACACTAGC (.(.(((....))).).)	27.8	-9.95
GCCAGCGCGAAAGCGGGC (((..(((....))))))	61.2	-16.1
